Structures are written as SMILES.

For data set [1], the target named is BTK WT (Homo sapiens, UniProt Q06187). In words: In vitro cellular assay, BTK residence time, BTK WT. In kind it is cell-based. The note with it: read-out: BTK residence time.
Data set [2] can be described thus: Pharmacokinetics in patients. In kind it is in vivo, human. The following applies: 38 patients, 20.5-410 mg BID. A digest of the protocol:
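Phase Ib, patients with relapsed/refractory CLL or other B-cell malignancies; test compound given orally as capsules twice daily at seven escalating dose levels, 20.5 mg/dose up to 410 mg BID. Pharmacokinetic data from 38 patients across the ~12 hour dosing interval; trough concentrations taken on cycle 1 day 8.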

Data set [3] is described as follows: Phase Ib dose-escalation study: safety and tolerability in patients. In kind it is in vivo, human.
In data set [4] the test system is TNFa. As to the kind of experiment: Serum cytokine levels by ELISA in CLL patients. The note with it: after one cycle, 246, 328 and 410 mg dose levels. In kind it is in vivo, human. In general terms: An ELISA detects its analyte on a solid surface through an enzyme-linked reagent.
In data set [5] the test system is CCL3. As to the kind of experiment: Serum cytokine levels by ELISA in CLL patients. It is filed as in vivo, human. The note with it: after one cycle, 246, 328 and 410 mg dose levels.
Data set [6] in a line: Protein binding. It is filed as in vitro ADME.
Data set [7] concerns CCL4. As to the kind of experiment: Serum cytokine levels by ELISA in CLL patients. In kind it is in vivo, human. The note with it: after one cycle, 246, 328 and 410 mg dose levels.
The test system of data set [8] is relapsed/refractory CLL or other B-cell malignancies. As to the kind of experiment: Phase Ib dose-escalation study: clinical activity. In kind it is in vivo, human.
The conditions of data set [9]: reported half-lives; cited from earlier work.
In data set [10] the test system is CCL3. The following applies: BTKi-naïve patients; cited from earlier work.
Data set [11] concerns CCL4. The note with it: BTKi-naïve patients; cited from earlier work.
Data set [12] relates to TNFa. The following applies: BTKi-naïve patients; cited from earlier work.

Chain of BTK WT (Q06187 whole entry): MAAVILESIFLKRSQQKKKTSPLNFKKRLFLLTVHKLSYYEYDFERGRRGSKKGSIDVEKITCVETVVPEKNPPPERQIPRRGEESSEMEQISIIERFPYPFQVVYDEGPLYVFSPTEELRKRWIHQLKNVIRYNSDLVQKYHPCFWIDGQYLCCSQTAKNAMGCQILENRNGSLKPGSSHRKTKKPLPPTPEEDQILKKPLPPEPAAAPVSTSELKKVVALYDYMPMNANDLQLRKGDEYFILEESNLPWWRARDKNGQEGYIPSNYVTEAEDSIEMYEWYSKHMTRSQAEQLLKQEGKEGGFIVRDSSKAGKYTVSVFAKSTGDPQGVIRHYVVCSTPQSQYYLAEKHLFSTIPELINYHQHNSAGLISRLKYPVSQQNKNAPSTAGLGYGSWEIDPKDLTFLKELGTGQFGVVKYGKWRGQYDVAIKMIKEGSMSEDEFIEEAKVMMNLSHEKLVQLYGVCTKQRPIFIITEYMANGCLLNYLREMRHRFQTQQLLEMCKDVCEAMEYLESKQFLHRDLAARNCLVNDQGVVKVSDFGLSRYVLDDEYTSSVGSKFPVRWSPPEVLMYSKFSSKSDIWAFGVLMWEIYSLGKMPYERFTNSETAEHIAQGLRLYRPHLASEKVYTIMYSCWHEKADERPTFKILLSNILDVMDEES

As to `NC(=O)[C@H]1CCN(c2ncnc(N)c2F)C[C@@H]1N1CCC[C@@H](Nc2cc(Cl)cc(C(F)(F)F)c2)C1=O` [Vecabrutinib, vecabrutinib], the residence time in data set [1] came to 15 min. For the same compound, the “Dose proportionality of exposure and median steady-state Ctrough” value in data set [2] is reported as “approximately dose-proportional”. For the same compound, the “Grade ≥3 AE at the two highest dose levels” value in data set [3] (328 and 410 mg BID) is reported as “no grade ≥3 AE observed”. Further, in [3] (all patients), the “AE considered treatment-related by the investigator: anemia” value was 10%, the “AE considered treatment-related by the investigator: fatigue” value is listed as 10%, the “Grade ≥3 AE: anemia” value was determined as 23% and the “Grade ≥3 AE: thrombocytopenia” value is reported as 10%. In data set [3] (all patients), the “Patients with one or more serious AE (SAE)” value is listed as “seven”, the “Treatment-emergent AE: anemia” value stood at 31%, the “Treatment-emergent AE: dyspnea” value was 21% and the “Treatment-emergent AE: fatigue” value was 21%. In addition, in data set [3] (all patients), the “Treatment-emergent AE: headache” value is 21% and the “Treatment-emergent AE: nausea” value came out at 21%. For the same compound, the Maximum-tolerated dose result in [3] (doses 20.5-410 mg BID) is reported as “not reached”. In addition, in data set [3] (human, in vivo), the “Cardiac events or clinically significant electrocardiogram findings” value is recorded as “no cardiac events or clinically significant electrocardiogram findings”, the Dose-dependent toxicity entry is given as “No obvious pattern of dose-dependent toxicity”, the “SAE related to study treatment per the investigator” value is given as “No SAE were considered related to study treatment” and the “SAE: hematuria” value amounted to 1 patient. Further, in data set [3] (human, in vivo), the “SAE: intestinal perforation” value was determined as 1 patient and the “SAE: lymphocytosis” value is 1 patient. In addition, the “Dose up to which well-tolerated” value in [3] (oral capsules, highest dose studied) is given as 410 mg BID. For the same compound, the “Mean reduction in serum TNFa” value in [4] is given as 24-57%. For the same compound, in data set [5], the “Mean reduction in serum CCL3” value was 34-62%. In data set [6], the Protein bound came out at 98.7%. Moreover, in data set [7], the “Mean reduction in serum CCL4” value is listed as 33-59%. Also, the “Best response of stable disease (SD), patients” value in data set [8] (11 CLL, 1 MCL, 1 marginal zone lymphoma) was found to be 13 patients. The “Patients with PR or SD who received vecabrutinib for ≥6 months” value in data set [8] (of 14 patients with PR or SD) was “Eight”. The “Median time on study treatment” value in [8] (patients with PR or SD) was 28.5 weeks.

For `O=C(c1ccc(Oc2ccccc2)cc1Cl)c1c[nH]c2ncnc(N[C@@H]3CC[C@@H](CO)OC3)c12` [ARQ 531], in data set [9], the Half-life is ~55 h.

As for `C=CC(=O)N1CCC[C@@H](n2nc(-c3ccc(Oc4ccccc4)cc3)c3c(N)ncnc32)C1` [Ibrutinib, ibrutinib], in [10], the “Median decrease in CCL3” value is recorded as ≥ 80%. For the same compound, in data set [11], the “Median decrease in CCL4” value is ≥ 80%. Besides, in [12], the “Median decrease in TNFa” value is ≥ 80%.

Turning to `COc1ccc(F)cc1C(=O)NCc1ccc(-c2nn([C@@H](C)C(F)(F)F)c(N)c2C(N)=O)cc1` [Pirtobrutinib, pirtobrutinib], in data set [9], the Half-life entry is reported as “approximately 20 hours”.

(Values after article PMC8968902 (Haematologica, 2021).)
